Experimental data published in ChEMBL document CHEMBL5108076, “Target-Focused Library Design by Pocket-Applied Computer Vision and Fragment Deep Generative Linking” (J Med Chem, 2022).

target: CDK8/Cyclin C (Homo sapiens) (UniProt P49336+P24863); assay: Inhibition of Alexa fluor 647 labeled kinase tracer binding to human CDK8/cyclin C at 10 uM incubated for 1 hr by FRET based LanthaScreen Eu-Kinase binding assay relative to control; assay type: protein-complex assay
In short: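 Tagged CDK8/CyclinC (5 nM final) with biotin anti-His antibody and Eu-streptavidin; competitor at 10 μM; Alexa Fluor 647 tracer 236 (Kd 8 nM) at 10 nM final. Buffer: HEPES 50 mM pH 7.5, MgCl2 10 mM, EGTA 1 mM, Brij-35 0.01%. Incubated 1 h at room temperature. TR-FRET read with excitation at 337 nm and emission at 665/620 nm. Mean ± SEM of two independent experiments.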

Compound	inhibition [%]
CCOc1ccc(C(=O)Oc2cccnc2)cc1	> 50
COc1ccc(OC(=O)c2cccnc2)cc1	> 50
COc1ccc(C(O)Cc2cccnc2)cc1 (stereo not drawn)	> 50
c1ccc(COc2ccc(OCc3ccccn3)cc2)nc1	> 50
Cc1ccc(SC(C)C(=O)NCc2cccnc2)cc1 (stereo not drawn)	> 50
O=C(Nc1ccncc1)c1ccncc1	> 50

target: CDK8/Cyclin C (Homo sapiens, UniProt P49336); assay: Inhibition of Alexa fluor 647 labeled kinase tracer binding to human CDK8/cyclin C incubated for 1 hr by FRET based LanthaScreen Eu-Kinase binding assay; assay type: protein-complex assay
Sequence (P49336 whole entry): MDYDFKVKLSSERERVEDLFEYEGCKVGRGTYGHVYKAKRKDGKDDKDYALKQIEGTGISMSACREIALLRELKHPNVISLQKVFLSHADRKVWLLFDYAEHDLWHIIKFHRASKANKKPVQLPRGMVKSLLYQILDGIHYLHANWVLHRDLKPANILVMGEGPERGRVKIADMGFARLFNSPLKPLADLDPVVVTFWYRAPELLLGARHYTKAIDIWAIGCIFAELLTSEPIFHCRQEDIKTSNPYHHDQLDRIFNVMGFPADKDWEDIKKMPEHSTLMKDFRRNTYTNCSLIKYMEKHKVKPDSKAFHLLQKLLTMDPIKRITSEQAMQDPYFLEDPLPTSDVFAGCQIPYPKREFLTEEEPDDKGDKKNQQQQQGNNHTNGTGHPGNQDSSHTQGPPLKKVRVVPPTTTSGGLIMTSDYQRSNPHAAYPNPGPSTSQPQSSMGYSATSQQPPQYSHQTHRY
Sequence (P24863 whole entry, further chain): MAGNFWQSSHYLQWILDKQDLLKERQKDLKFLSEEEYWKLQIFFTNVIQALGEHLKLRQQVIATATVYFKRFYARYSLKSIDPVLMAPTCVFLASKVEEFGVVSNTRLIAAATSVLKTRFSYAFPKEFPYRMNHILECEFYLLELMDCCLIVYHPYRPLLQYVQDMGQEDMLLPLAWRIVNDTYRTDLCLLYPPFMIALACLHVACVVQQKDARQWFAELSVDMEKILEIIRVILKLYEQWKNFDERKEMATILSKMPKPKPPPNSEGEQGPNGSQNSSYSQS

Compound	IC50 [nM]
CCOc1ccc(C(=O)Oc2cccnc2)cc1	377
CCOc1ccc(C(=O)Oc2cnccc2C2CCN(c3ccccc3)CC2)cc1	144
CCOc1ccc(C(=O)Oc2cnccc2-c2cnn(-c3ccccc3)c2)cc1	6.4
CCOc1ccc(C(=O)Oc2cncc(NC(=O)Nc3ccccc3)c2)cc1	> 25000
CCOc1ccc(C(=O)Oc2cncc(C3CCN(c4ccccc4)CC3)c2)cc1	> 25000
CCOc1ccc(C(=O)Oc2cnccc2NC(=O)Nc2ccccc2)cc1	355
CCOc1ccc(C(=O)Oc2cncc(-c3cnn(-c4ccccc4)c3)c2)cc1	> 25000
